pIC50: −log10 of the molar value. The source made the active and inactive calls. The calls are words filed in the database; no cut-off is given here.
Tests used:
[1] = Half life in cynomolgus monkey at 5 mg/kg, po by LC-MS/MS analysis; type: ADME, organism-based, Macaca fascicularis; conditions: in vivo
[2] = Clearance in cynomolgus monkey at 1 mg/kg, iv by LC-MS/MS analysis; type: ADME, organism-based, Macaca fascicularis; conditions: in vivo
[3] = biological target: Voltage-gated inwardly rectifying potassium channel KCNH2 (Homo sapiens, UniProt Q12809); experiment: Inhibition of human ERG stably expressed in CHO cells by automated Qpatch clamp method; type: toxicity, cell-based
Voltage-gated inwardly rectifying potassium channel KCNH2, sequence (Q12809 whole entry): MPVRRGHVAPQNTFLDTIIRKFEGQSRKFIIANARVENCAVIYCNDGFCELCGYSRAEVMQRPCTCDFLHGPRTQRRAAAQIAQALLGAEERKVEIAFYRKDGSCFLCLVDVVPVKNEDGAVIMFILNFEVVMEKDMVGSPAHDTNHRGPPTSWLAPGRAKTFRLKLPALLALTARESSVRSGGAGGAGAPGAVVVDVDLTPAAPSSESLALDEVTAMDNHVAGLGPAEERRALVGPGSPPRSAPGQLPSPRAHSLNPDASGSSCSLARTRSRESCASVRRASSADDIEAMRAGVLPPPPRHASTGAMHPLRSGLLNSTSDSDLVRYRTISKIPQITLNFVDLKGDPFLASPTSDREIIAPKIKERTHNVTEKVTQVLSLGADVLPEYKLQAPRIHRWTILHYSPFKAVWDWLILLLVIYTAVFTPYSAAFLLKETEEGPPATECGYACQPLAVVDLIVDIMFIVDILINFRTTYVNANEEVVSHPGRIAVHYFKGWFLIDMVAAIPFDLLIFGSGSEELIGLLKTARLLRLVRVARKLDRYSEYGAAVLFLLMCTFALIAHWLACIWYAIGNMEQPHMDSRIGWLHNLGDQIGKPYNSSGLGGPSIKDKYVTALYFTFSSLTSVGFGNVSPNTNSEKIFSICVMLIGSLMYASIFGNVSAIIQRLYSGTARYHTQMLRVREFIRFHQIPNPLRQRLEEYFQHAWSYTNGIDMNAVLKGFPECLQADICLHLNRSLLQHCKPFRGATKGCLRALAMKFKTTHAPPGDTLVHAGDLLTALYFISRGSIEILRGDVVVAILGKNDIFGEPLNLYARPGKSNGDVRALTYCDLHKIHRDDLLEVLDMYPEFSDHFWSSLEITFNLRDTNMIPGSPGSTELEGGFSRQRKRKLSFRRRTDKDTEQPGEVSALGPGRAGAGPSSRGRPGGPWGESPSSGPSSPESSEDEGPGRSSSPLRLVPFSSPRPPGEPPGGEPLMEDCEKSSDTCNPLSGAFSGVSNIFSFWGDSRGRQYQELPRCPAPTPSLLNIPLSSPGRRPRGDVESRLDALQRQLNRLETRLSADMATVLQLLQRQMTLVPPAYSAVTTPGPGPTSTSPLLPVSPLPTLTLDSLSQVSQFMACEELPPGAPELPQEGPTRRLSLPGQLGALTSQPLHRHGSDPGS
Summary of the method: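 CHO cell line stably transfected with hERG cDNA expressing hERG channels; channel inhibition measured, IC50 reported.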

[4] = Half life in monkey liver microsomes by LC-MS/MS analysis; type: ADME, Macaca mulatta, Microsome; conditions: rhesus monkey
Summary of the method: (§1)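 Liver microsomes (human, monkey, dog, rat, mouse) incubated with test compound at 37 °C with NADPH cofactor; samples at 0, 5, 15, 30, 60 min for half-life and in vitro CLint.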

[5] = Oral bioavailability in dog at 5 mg/kg by LC-MS/MS analysis; type: ADME, organism-based, Canis lupus familiaris; conditions: in vivo
[6] = Half life in human liver microsomes by LC-MS/MS analysis; type: ADME, Microsome; summary of the method: as §1
HFL1 [7] = experiment: Antifibrotic activity in TGF-beta1-induced HFL1 cell injury assessed as down regulation of collagen 1 mRNA expression at 0.625 to 10 uM measured after 24 hrs by RT-PCR analysis; type: functional, cell-based; conditions: Homo sapiens, dose 0.625-10 µM
Summary of the method: (§2)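 TGF-β1-induced HFL-1 cells treated 24 h (test range 0.625–10 μM; comparator 3 mM); collagen 1 and collagen 3 mRNA measured by RT-PCR; mean of n = 3.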

[8] = Volume of distribution at steady state in Sprague-Dawley rat model of bleomycin-induced pulmonary fibrosis at 2 mg/kg, iv by LC-MS/MS analysis; type: ADME, organism-based; conditions: in vivo, read-out: Vdss
Summary of the method: (§3)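 Male Sprague-Dawley rats with induced pulmonary fibrosis were dosed 2.0 mg kg⁻¹ i.v. or 5.0 mg kg⁻¹ p.o. Plasma was stored at -70 °C, and the supernatant was analysed by LC-MS/MS.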

[9] = Toxicity in po dosed Sprague-Dawley rat administered once daily for 28 days; type: organism-based; conditions: in vivo, time 28 day
[10] = Clearance in dog at 1 mg/kg, iv by LC-MS/MS analysis; type: ADME, organism-based, Canis lupus familiaris; conditions: in vivo
[11] = Half life in Sprague-Dawley rat model of bleomycin-induced pulmonary fibrosis at 2 mg/kg, iv by LC-MS/MS analysis; type: ADME, organism-based; conditions: in vivo
Summary of the method: (§4)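 Male Sprague-Dawley rats with induced pulmonary fibrosis; single i.v. (2.0 mg kg⁻¹) or p.o. (5.0 mg kg⁻¹) administration. Plasma samples stored at −70 °C; the supernatant was analysed by LC-MS/MS for PK parameters.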

HFL1 [12] = experiment: Antifibrotic activity in TGF-beta1-induced HFL1 cell injury assessed as alpha-SMA expression at 5 uM measured after 48 hrs by Western blot analysis (reference value: 100%); type: functional, Homo sapiens
Summary of the method: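 HFL-1 cells stimulated with TGF-β1; α-SMA protein detected by Western blot with anti-α-SMA antibody, normalised to tubulin; mean of n = 3.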

[13] = Cmax in Sprague-Dawley rat model of bleomycin-induced pulmonary fibrosis at 5 mg/kg, po by LC-MS/MS analysis; type: ADME, organism-based; parameters: dose 5 mg/kg, route po; conditions: in vivo; summary of the method: as §4
[14] = Half life in cynomolgus monkey at 1 mg/kg, iv by LC-MS/MS analysis; type: ADME, organism-based, Macaca fascicularis; conditions: in vivo
[15] = Volume of distribution at steady state in dog at 1 mg/kg, iv by LC-MS/MS analysis; type: ADME, organism-based, Canis lupus familiaris; conditions: in vivo, read-out: Vdss
[16] = AUClast in cynomolgus monkey at 5 mg/kg, po by LC-MS/MS analysis; type: ADME, organism-based, Macaca fascicularis; parameters: time 0 - last, dose 5 mg/kg, route po; conditions: in vivo
Cytochrome P450 2C9 = Cytochrome P450 2C9 (Homo sapiens, UniProt P11712); experiment: Inhibition of CYP2C9 in human liver microsomes by LC-MS/MS analysis; type: ADME, Microsome
Cytochrome P450 2C9, sequence (P11712 whole entry): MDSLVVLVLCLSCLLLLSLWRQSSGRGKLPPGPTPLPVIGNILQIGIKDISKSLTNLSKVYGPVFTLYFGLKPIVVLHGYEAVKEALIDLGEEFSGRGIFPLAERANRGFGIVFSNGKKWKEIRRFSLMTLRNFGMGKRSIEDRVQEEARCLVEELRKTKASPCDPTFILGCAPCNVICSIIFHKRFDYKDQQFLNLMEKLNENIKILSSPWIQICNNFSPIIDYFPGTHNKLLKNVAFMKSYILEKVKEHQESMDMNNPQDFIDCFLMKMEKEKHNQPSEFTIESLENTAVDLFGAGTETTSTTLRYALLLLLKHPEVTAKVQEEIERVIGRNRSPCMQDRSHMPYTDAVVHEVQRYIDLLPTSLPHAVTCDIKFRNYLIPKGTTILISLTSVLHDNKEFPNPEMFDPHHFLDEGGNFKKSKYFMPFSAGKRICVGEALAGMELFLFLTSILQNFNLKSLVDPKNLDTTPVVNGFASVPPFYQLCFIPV
Summary of the method: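 Human microsomes incubated with CYP-specific substrates (1A2, 2C9, 2C19, 2D6, 3A4) and test compound at 0.0–10 μM; IC50 determined.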

[17] = Half life in dog at 5 mg/kg, po by LC-MS/MS analysis; type: ADME, organism-based, Canis lupus familiaris; conditions: in vivo
[18] = Mutagenecity in Salmonella typhimurium TA98 at 7.8 to 1000 ug measured after 2 to 3 days by mini-Ames test; type: toxicity, Salmonella enterica subsp. enterica serovar Typhimurium; conditions: dose lower 7.8 µg, time lower 2 day, dose upper 1000 µg, time upper 3 day
Summary of the method: (§5)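 Bacterial reverse mutation assay scoring reverse gene mutations at the histidine locus in Salmonella typhimurium strains TA98 and TA100.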

[19] = Mutagenecity in Salmonella typhimurium TA100 at 7.8 to 1000 ug measured after 2 to 3 days by mini-Ames test; type: toxicity, Salmonella enterica subsp. enterica serovar Typhimurium; conditions: dose lower 7.8 µg, time lower 2 day, dose upper 1000 µg, time upper 3 day; summary of the method: as §5
[20] = Intrinsic clearance in mouse liver microsomes by LC-MS/MS analysis; type: ADME, Microsome; conditions: read-out: CLH
Summary of the method: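 Liver microsomes were incubated with the compound at 37 °C with NADPH as cofactor and sampled at 0, 5, 15, 30 and 60 min. Half-life (min) and in vitro CLint (mL min⁻¹ kg) were derived from these samples.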

[21] = Oral bioavailability in cynomolgus monkey at 5 mg/kg by LC-MS/MS analysis; type: ADME, organism-based, Macaca fascicularis; conditions: in vivo
[22] = Tmax in Sprague-Dawley rat model of bleomycin-induced pulmonary fibrosis at 5 mg/kg, po by LC-MS/MS analysis; type: ADME, organism-based; conditions: in vivo; summary of the method: as §3
[23] = Cmax in dog at 5 mg/kg, po by LC-MS/MS analysis; type: ADME, organism-based, Canis lupus familiaris; parameters: dose 5 mg/kg, route po; conditions: in vivo
[24] = Cmax in cynomolgus monkey at 5 mg/kg, po by LC-MS/MS analysis; type: ADME, organism-based, Macaca fascicularis; parameters: dose 5 mg/kg, route po; conditions: in vivo
HFL1 [25] = experiment: Antifibrotic activity in TGF-beta1-induced HFL1 cell injury assessed as down regulation of collagen 3 mRNA expression at 0.625 to 10 uM measured after 24 hrs by RT-PCR analysis; type: functional, cell-based; conditions: Homo sapiens, dose 0.625-10 µM; summary of the method: as §2
[26] = Half life in mouse liver microsomes by LC-MS/MS analysis; type: ADME, Microsome; summary of the method: as §1
[27] = Oral bioavailability in Sprague-Dawley rat model of bleomycin-induced pulmonary fibrosis at 5 mg/kg by LC-MS/MS analysis; type: ADME, organism-based; conditions: in vivo; summary of the method: as §3
[28] = AUC(infinity) in Sprague-Dawley rat model of bleomycin-induced pulmonary fibrosis at 2 mg/kg, iv by LC-MS/MS analysis; type: ADME, organism-based; parameters: time infinity, dose 2 mg/kg, route iv; conditions: in vivo; summary of the method: as §4
HFL1 [29] = experiment: Antiproliferative activity against human HFL1 cells assessed as reduction in cell proliferation measured after 24 hrs by CCK-8 assay; type: functional, cell-based; conditions: HFL1, 24 h
Summary of the method: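 Human fetal lung fibroblasts (HFL-1); growth inhibition quantified with CCK-8; IC50 averaged from 3 experiments, each in duplicate.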

[30] = Clearance in Sprague-Dawley rat model of bleomycin-induced pulmonary fibrosis at 2 mg/kg, iv by LC-MS/MS analysis; type: ADME, organism-based; conditions: in vivo; summary of the method: as §4
[31] = AUClast in Sprague-Dawley rat model of bleomycin-induced pulmonary fibrosis at 2 mg/kg, iv by LC-MS/MS analysis; type: ADME, organism-based; parameters: time 0 - last, dose 2 mg/kg, route iv; conditions: in vivo; summary of the method: as §4
[32] = AUClast in Sprague-Dawley rat model of bleomycin-induced pulmonary fibrosis at 5 mg/kg, po by LC-MS/MS analysis; type: ADME, organism-based; parameters: time 0 - last, dose 5 mg/kg, route po; conditions: in vivo; summary of the method: as §4

## Cc1cc(=O)n(-c2ccc(N3CCC(Cc4ccc(Cl)c(F)c4)CC3)c(Cl)c2)c(C)n1
[1]
  half-life: 14 h
[2]
  clearance: 0.2 L/h/kg
[3]
  pIC50: < 4.52
[4]
  half-life: 0.695 h
[5]
  bioavailability: 15%
[6]
  half-life: 1.73 h
HFL1 [7]
  Activity: Active
[8]
  Vd: 8.2 L/kg
[9]
  MTD at 672 h: > 500 mg/kg
[10]
  clearance: 0.1 L/h/kg
[11]
  half-life: 26 h
HFL1 [12]
  Activity: 72.56%
[13]
  Cmax: 1.12 µg/mL
[14]
  half-life: 16 h
[15]
  Vd: 1.8 L/kg
[16]
  AUC(0-t): 12.9 µg·h/mL
Cytochrome P450 2C9
  pIC50: < 5.00
[17]
  half-life: 27 h
[18]
  Activity: Non-Toxic
[19]
  Activity: Non-Toxic
[20]
  CLint scaled: 4.62 L/h/kg
[21]
  bioavailability: 72%
[22]
  Tmax: 1.7 h
[23]
  Cmax: 0.628 µg/mL
[24]
  Cmax: 1.06 µg/mL
HFL1 [25]
  Activity: Active
[26]
  half-life: 1.18 h
[27]
  bioavailability: 105%
[28]
  AUC(0-inf): 7.98 µg·h/mL
HFL1 [29]
  pIC50: 4.22
[30]
  clearance: 0.26 L/h/kg
[31]
  AUC(0-t): 4.28 µg·h/mL
[32]
  AUC(0-t): 11.2 µg·h/mL
